Source: ChEMBL document CHEMBL1124127, “Central dopaminergic and 5-hydroxytryptaminergic effects of C3-methylated derivatives of 8-hydroxy-2-(di-n-propylamino)tetralin” (J Med Chem, 1988)

Assays:
[1] = target: T1, 5-hydroxytryptamine receptor 1A (Rattus norvegicus, UniProt P19327); assay: Inhibitory activity tested in vitro at 5-hydroxytryptamine 1A receptor binding site in rat
T1 sequence (P19327 whole entry): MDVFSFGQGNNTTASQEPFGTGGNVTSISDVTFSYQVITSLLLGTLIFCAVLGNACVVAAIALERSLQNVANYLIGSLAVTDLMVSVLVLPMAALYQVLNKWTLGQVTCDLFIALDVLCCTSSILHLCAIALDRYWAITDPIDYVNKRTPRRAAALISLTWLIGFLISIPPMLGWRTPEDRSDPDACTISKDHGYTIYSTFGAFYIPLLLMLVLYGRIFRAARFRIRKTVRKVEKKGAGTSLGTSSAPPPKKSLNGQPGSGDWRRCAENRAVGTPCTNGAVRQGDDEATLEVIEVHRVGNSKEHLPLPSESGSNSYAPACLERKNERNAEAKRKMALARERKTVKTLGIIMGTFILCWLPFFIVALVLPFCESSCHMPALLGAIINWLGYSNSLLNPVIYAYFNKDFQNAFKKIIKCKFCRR
Summary of the method: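 Competition binding used rat brain membranes washed in 50 mM Tris-HCl pH 7.4, preincubated 10 min at 37 °C to remove 5-HT, and used at 10 mg wet tissue/mL. Assay: 1 nM [3H]-8-OH-DPAT, 3 mM CaCl2, 100 µM pargyline, 15 min at 37 °C, then filtration on PEI-treated filters. Nonspecific binding was set with 10 µM 5-HT. IC50 came from four-parameter logistic regression, mean ± SEM of N experiments.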

[2] = test system: Rattus norvegicus; assay: Effect on in vivo accumulation of 5-HTP was measured in rat corpus striatum at 2.2 (umol/kg) dose; type: functional
Summary of the method: (§1)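 Rats not pretreated with reserpine received test drug (hydrochloride or hydrobromide salt) sc in the neck region 60 min before death. NSD 1015 decarboxylase inhibitor (100 mg/kg, i.e., 573 μmol/kg, ip) was given 30 min before decapitation. Brain was dissected on ice. Tissue was homogenized in 0.1 M perchloric acid with α-methyl-DOPA internal standard. Analytes were quantified by ion-pair reversed-phase HPLC-electrochemical detection. Values are means ± SEM, n = 3-7 per treated group.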

[3] = test system: Rattus norvegicus; assay: Effect on in vivo accumulation of DOPA was measured in rat corpus striatum at 22(Micromol/kg) dose; type: functional; summary of the method: as §1
[4] = test system: Rattus norvegicus; assay: Effect on in vivo accumulation of 5-HTP was measured in rat limbic system at 2.2 (umol/kg) dose; type: functional; summary of the method: as §1
[5] = test system: Rattus norvegicus; assay: Effect on in vivo accumulation of […] was measured in rat corpus striatum at 2.2 (umol/kg) dose; type: functional; summary of the method: as §1
[6] = test system: Rattus norvegicus; assay: Effect on in vivo accumulation of dopamine(DA) was measured in rat limbic system at 2.2 (umol/kg) dose; type: functional
Summary of the method: (§2)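 Non-reserpinized rats got the test drug sc in the neck (5 mL/kg) 60 min before death, and NSD 1015 (573 µmol/kg ip) 30 min before death. After decapitation, the limbic system was dissected on ice, frozen and homogenized in 0.1 M perchloric acid with α-methyl-DOPA internal standard. DA was measured by ion-pair reversed-phase HPLC with electrochemical detection. Data are mean ± SEM (controls n=17-19, treated 3-7), analysed by ANOVA/Dunnett.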

[7] = test system: Rattus norvegicus; assay: Effect on in vivo accumulation of dopamine(DA) was measured in rat limbic system at 22(Micromol/kg) dose; type: functional; summary of the method: as §2
[8] = test system: Rattus norvegicus; assay: Effect on in vivo accumulation of DOPA was measured in rat limbic system at 2.2 (umol/kg) dose; type: functional; summary of the method: as §1
[9] = test system: Rattus norvegicus; assay: Effect on in vivo accumulation of DOPA was measured in rat limbic system at 22(Micromol/kg) dose; type: functional; summary of the method: as §1
[10] = test system: Rattus norvegicus; assay: Effect on in vivo accumulation of 5-HTP was measured in rat corpus striatum at 22(umol/kg) dose; type: functional; summary of the method: as §1
[11] = test system: Rattus norvegicus; assay: Effect on in vivo accumulation of […] was measured in rat corpus striatum at 22(Micromol/kg) dose; type: functional; summary of the method: as §1
[12] = test system: Rattus norvegicus; assay: Effect on in vivo accumulation of 5-HTP was measured in rat limbic system at 22(Micromol/kg) dose; type: functional; summary of the method: as §1
[13] = test system: Rattus norvegicus; assay: Effect on in vivo accumulation of DOPA was measured in rat corpus striatum at 2.2 (umol/kg) dose; type: functional; summary of the method: as §1
[14] = test system: Rattus norvegicus; assay: Effect on in vivo accumulation of 5-HTP was measured in rat corpus striatum at 2.5(umol/kg) dose; type: functional; summary of the method: as §1
[15] = test system: Rattus norvegicus; assay: Effect on in vivo accumulation of DOPA was measured in rat limbic system at 25(Micromol/kg) dose; type: functional; summary of the method: as §1
[16] = test system: Rattus norvegicus; assay: Effect on in vivo accumulation of DOPA was measured in rat corpus striatum at 2.5 (umol/kg) dose; type: functional; summary of the method: as §1
[17] = test system: Rattus norvegicus; assay: Effect on in vivo accumulation of dopamine(DA) was measured in rat limbic system at 50(Micromol/kg) dose; type: functional; summary of the method: as §2
[18] = test system: Rattus norvegicus; assay: Effect on in vivo accumulation of 5-HTP was measured in rat corpus striatum at 50(umol/kg) dose; type: functional; summary of the method: as §1
[19] = test system: Rattus norvegicus; assay: Effect on in vivo accumulation of dopamine(DA) was measured in rat limbic system at 25(Micromol/kg) dose; type: functional; summary of the method: as §2
[20] = test system: Rattus norvegicus; assay: Effect on in vivo accumulation of 5-HTP was measured in rat limbic system at 25(Micromol/kg) dose; type: functional; summary of the method: as §1
[21] = test system: Rattus norvegicus; assay: Effect on in vivo accumulation of […] was measured in rat corpus striatum at 50(Micromol/kg) dose; type: functional; summary of the method: as §1
[22] = test system: Rattus norvegicus; assay: Effect on in vivo accumulation of DOPA was measured in rat limbic system at 2.5 (umol/kg) dose; type: functional; summary of the method: as §1
[23] = test system: Rattus norvegicus; assay: Effect on in vivo accumulation of 5-HTP was measured in rat limbic system at 50(Micromol/kg) dose; type: functional; summary of the method: as §1
[24] = test system: Rattus norvegicus; assay: Effect on in vivo accumulation of DOPA was measured in rat limbic system at 50(Micromol/kg) dose; type: functional; summary of the method: as §1
[25] = test system: Rattus norvegicus; assay: Effect on in vivo accumulation of DOPA was measured in rat corpus striatum at 25(Micromol/kg) dose; type: functional; summary of the method: as §1
[26] = test system: Rattus norvegicus; assay: Effect on in vivo accumulation of […] was measured in rat corpus striatum at 25(Micromol/kg) dose; type: functional; summary of the method: as §1
[27] = test system: Rattus norvegicus; assay: Effect on in vivo accumulation of 5-HTP was measured in rat corpus striatum at 25 (umol/kg) dose; type: functional; summary of the method: as §1
[28] = test system: Rattus norvegicus; assay: Effect on in vivo accumulation of 5-HTP was measured in rat limbic system at 2.5 (umol/kg) dose; type: functional; summary of the method: as §1
[29] = test system: Rattus norvegicus; assay: Effect on in vivo accumulation of DOPA was measured in rat corpus striatum at 50(Micromol/kg) dose; type: functional; summary of the method: as §1
[30] = test system: Rattus norvegicus; assay: Effect on in vivo accumulation of dopamine(DA) was measured in rat limbic system at 2.5 (umol/kg) dose; type: functional; summary of the method: as §2
[31] = test system: Rattus norvegicus; assay: Effect on in vivo accumulation of […] was measured in rat corpus striatum at 2.5 (umol/kg) dose; type: functional; summary of the method: as §1

CCCN(CCC)[C@H]1Cc2c(O)cccc2C[C@@H]1C (stereo in doubt; (+)-11)
IC50 [1]: 60.5 nM
Activity [2]: 87.3 ng/g
Activity [3]: 959 ng/g
Activity [4]: 144 ng/g
Activity [5]: 5158 ng/g
Activity [6]: 1067 ng/g
Activity [7]: <839 ng/g
Activity [8]: 389 ng/g
Activity [9]: 400 ng/g
Activity [10]: <56.4 ng/g
Activity [11]: <4089 ng/g
Activity [12]: <89.5 ng/g
Activity [13]: 1008 ng/g

CCCN(CCC)[C@H]1Cc2c(O)cccc2C[C@H]1C (stereo in doubt; (-)-15)
IC50 [1]: 486 nM
Activity [14]: 96.6 ng/g
Activity [15]: <521 ng/g
Activity [16]: 1080 ng/g
Activity [17]: 1065 ng/g
Activity [18]: <45.8 ng/g
Activity [19]: 1094 ng/g
Activity [20]: <120 ng/g
Activity [21]: 5282 ng/g
Activity [22]: <463 ng/g
Activity [23]: <88.3 ng/g
Activity [24]: 396 ng/g
Activity [25]: 1241 ng/g
Activity [26]: 4751 ng/g
Activity [27]: <65.4 ng/g
Activity [28]: 163 ng/g
Activity [29]: 1001 ng/g
Activity [30]: 1133 ng/g
Activity [31]: 4439 ng/g
